TRPC6 activator – activates the mouse TRPC6 cation channel. Q61143. HEK293-TRPC6 membrane potential dye fluorescence; hits give high values. B-score at 10 µM. 310,000 tested, 0.13% active;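 active = B-score of the integrated fluorescence ratio above library mean plus 3 SD, and starting fluorescence ratio within library mean plus 5 SD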;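 also: higher score means more depolarization so channel activation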
Target sequence (Q61143 whole entry, looked up): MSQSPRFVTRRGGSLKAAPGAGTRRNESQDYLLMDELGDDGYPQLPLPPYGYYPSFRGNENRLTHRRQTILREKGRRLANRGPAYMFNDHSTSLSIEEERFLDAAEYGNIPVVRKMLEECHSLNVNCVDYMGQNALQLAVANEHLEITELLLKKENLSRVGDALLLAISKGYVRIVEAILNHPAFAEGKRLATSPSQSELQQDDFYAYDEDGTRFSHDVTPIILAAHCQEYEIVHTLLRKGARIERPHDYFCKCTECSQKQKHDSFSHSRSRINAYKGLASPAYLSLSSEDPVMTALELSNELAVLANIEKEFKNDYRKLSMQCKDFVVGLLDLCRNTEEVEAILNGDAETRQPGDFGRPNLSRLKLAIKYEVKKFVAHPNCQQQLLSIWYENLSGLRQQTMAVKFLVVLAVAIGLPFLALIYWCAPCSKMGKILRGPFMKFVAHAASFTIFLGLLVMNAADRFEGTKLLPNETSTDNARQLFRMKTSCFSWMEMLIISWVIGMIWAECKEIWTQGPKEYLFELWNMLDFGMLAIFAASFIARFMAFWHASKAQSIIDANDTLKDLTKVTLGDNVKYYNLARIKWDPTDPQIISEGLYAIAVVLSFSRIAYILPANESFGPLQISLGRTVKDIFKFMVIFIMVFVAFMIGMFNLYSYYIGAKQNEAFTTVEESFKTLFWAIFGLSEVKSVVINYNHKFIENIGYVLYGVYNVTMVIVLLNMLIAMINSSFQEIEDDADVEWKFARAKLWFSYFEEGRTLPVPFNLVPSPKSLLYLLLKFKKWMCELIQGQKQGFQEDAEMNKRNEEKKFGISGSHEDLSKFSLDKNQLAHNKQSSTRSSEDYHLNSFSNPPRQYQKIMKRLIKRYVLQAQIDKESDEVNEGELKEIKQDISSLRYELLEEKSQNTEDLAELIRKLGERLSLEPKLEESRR
TRPC4 PAM – allosteric potentiators of mouse TRPC4 channel; Q9QUQ5; HEK293 TRPC4beta/mu-opioid, DAMGO EC20, Fluo-4 Ca2+ flux; hits give high values; B-score at 10 µM; 310,000 tested, 0.42% active; AID 2227;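 active = B-score of calcium response area above 5 SD of library B-scores, with initial fluorescence ratio within 5 SD of library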;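 also: B-score of integrated fluorescence ratio over time as area under calcium response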
TRPC4 inh – blocks the mouse TRPC4 cation channel | 300,000 tested, 0.39% active | B-score at 10 µM | HEK293 TRPC4beta/mu-opioid, DAMGO-evoked Fluo4 calcium flux; hits give low values | Q9QUQ5 | AID 2247;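 active = B-score over 3 SD under the library average, no early fluorescence shift, positive overall ratio signal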
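Assay system: HEK293 cells with stable TRPC4beta plus mu-opioid receptor expression; Probe or stimulus: DAMGO in two steps, submaximal then maximal; Dosing: single-point compound dosing; Measured by: Fluo4 calcium-dye fluorescence, kinetic read; Read-out basis: B score from integrated Fluo4 fluorescence ratio.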
TRPC4 act – opens the mouse TRPC4 cation channel; Q9QUQ5; HEK293 TRPC4beta/mu-opioid, Fluo4 calcium fluorescence; hits give high values; B-score at 10 µM; 310,000 tested, 0.49% active;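 active = B-score above 5 SD of library B-scores, and initial fluorescence ratio not above library mean plus 5 SD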;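 also: positive B-score marks a calcium rise read as TRPC4 activation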
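Material: HEK293 stable line with TRPC4beta plus mu-opioid receptor; technique: Fluo4 calcium-sensitive dye fluorescence, kinetic, 1 Hz baseline; timing: Fluo4 dye loading 45 min at room temperature, 110 s recording; controls: assay buffer as low control, maximal DAMGO as high control; read-out: integrated baseline-normalised fluorescence ratio, converted to per-well B score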
TRPC6 inh – mouse TRPC6 channel inhibition; Q61143; HEK293-TRPC6, membrane potential dye, ACh-evoked depolarization; hits give low values; B-score at 10 µM; 310,000 tested, 1.1% active;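 active = B-score under library mean minus 3 SD, initial fluorescence not abnormally high, positive integrated signal ratio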;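 also: B-score derived from integrated fluorescence ratio over the kinetic read; more negative B-score means stronger inhibition of depolarization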
Kir21 block – blocks the mouse Kir2.1 inward-rectifier potassium channel; B-score at 10 µM; HEK293-Kir2.1, FluxOR thallium flux fluorescence; hits give low values; 310,000 tested, 0.85% active; P35561;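 active = fluorescence ratio B-score at or below minus 3 SD of library scores, with starting-brightness B-score within 2 SD, cut at about -4.2 in these data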;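 also: channel flux triggered by added potassium and thallium sulfate stimulus; B-score of peak minus minimum fluorescence over baseline after thallium stimulus; more negative B-score means stronger Kir2.1 block with less thallium influx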
TRPC4 sel inh 2 – second check of whether TRPC6 inhibitors also affect mouse TRPC4; inhibition, % at 10 µM; 920 tested, 42% active; shares compounds with TRPC6 inh; HEK293 TRPC4/MOR, membrane potential dye fluorescence; channel activated by saturating DAMGO dose;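 active = compounds whose fluorescence signal differed from control wells by over 3 SD, either direction, in both duplicate plates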
TRPC4 spec – selectivity of TRPC6 inhibitors: effect on mouse TRPC4 | shares compounds with TRPC6 inh | HEK293 TRPC4/mu-opioid, membrane potential fluorescence | activity change, negative = inhibition, % at 10 µM | 920 tested, 61% active | AID 2777;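 active = rise or fall in signal beyond 3 SD of buffer-only wells in both replicate plates, either sign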;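 also: integrated kinetic ratio of fluorescence range over baseline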
HEK293 MPD ctr 2-1 – second check of TRPC6 inhibitor effects in parental HEK293 cells | AID 2779 | 920 tested, 31% active | parental HEK293 membrane potential dye fluorescence; maximal acetylcholine challenge after compound addition | shares compounds with TRPC6 inh | signal change vs control, % at 10 µM;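 active = membrane potential signal moving either way by over 3 SD of the maximum-effect control, in both duplicate plates, meaning non-specific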
HEK293 MPD ctr-1 – counter-screen for TRPC6 inhibitors: effect in parental HEK293 cells; shares compounds with TRPC6 inh; parental HEK293 membrane potential dye fluorescence; membrane potential signal change, % at 10 µM; 920 tested, 60% active; AID 2780;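 active = membrane potential signal shifting up or down by more than 3 SD of buffer-only wells, on both duplicate plates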
HEK293 MPD ctr-2 – parental HEK293 nonspecific activity of TRPC6 modulators; shares compounds with TRPC6 inh; membrane potential dye fluorescence; membrane potential signal change, % at 10 µM; 2,400 tested, 51% active; AID 488924;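 active = membrane potential signal moves up or down beyond 5 SD from buffer-only wells, on both duplicate plates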
HEK293 MPD ctr 2-2 – second counter-screen for TRPC6 modulators: effect in parental HEK293 cells; 2,400 tested, 14% active; membrane potential dye fluorescence; after compound, maximal acetylcholine stimulation; inhibition, % at 10 µM; shares compounds with TRPC6 inh;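 active = membrane potential signal drops by more than 5 SD from the mean control signal, in both duplicate plates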;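 also: plate controls were acetylcholine ECmax control wells for no effect and buffer only wells for full effect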
TRPC4 ctr mod – mouse TRPC4 off-target activity of TRPC6 modulators; shares compounds with TRPC6 inh; HEK293 TRPC4/mu-opioid, membrane potential fluorescence; percent change from control (negative = decrease, positive = increase), % at 10 µM; 2,400 tested, 69% active; AID 488927;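 active = membrane potential signal moved up or down beyond 5 SD of buffer control wells, in both duplicate plates, actives on both sides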;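 also: plate controls were assay buffer wells for no effect and DAMGO maximal-effect wells for full effect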
TRPC4/MOR inh 2 – second check of whether TRPC6 modulators also affect mouse TRPC4; shares compounds with TRPC6 inh; HEK293 TRPC4/mu-opioid, membrane potential dye fluorescence; stimulated with maximal-effect DAMGO; inhibition, % at 10 µM; 2,400 tested, 55% active;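 active = drop in membrane potential signal beyond 5 SD of the control wells in both duplicate plates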;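 also: TRPC4 counter screen for TRPC6 hits run under conditions tuned for TRPC6 not TRPC4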
TRPC6 block conf – mouse TRPC6 inhibitor confirmation. AID 488960. 3,300 tested, 43% active. shares compounds with TRPC6 inh. inhibition, % at 10 µM. HEK293-TRPC6, membrane potential dye, ACh-evoked depolarization;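 active = fluorescence ratio falls more than 5 SD below the full-stimulation control mean, in both duplicate runs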;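 also: integrated fluorescence ratio of peak minus minimum over baseline after agonist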
TRPC6 act confirm – mouse TRPC6 activator confirmation; shares compounds with TRPC6 inh; HEK293-TRPC6 membrane potential dye fluorescence, FDSS; AID 488961; activation, % at 10 µM; 2,800 tested, 11% active;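 active = ratio signal rise beyond 5 SD above unstimulated control wells' mean, seen in both duplicate runs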;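 also: plate controls were buffer EC0 wells for no effect and acetylcholine ECmax response for full effect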
* = called active by the depositor; i = inactive; nt = no result given. Hits are enriched below; roughly 2.9% of the tested compounds scored in any of these assays.

SMILES	TRPC6 activator	TRPC4 PAM	TRPC4 inh	TRPC4 act	TRPC6 inh	Kir21 block	HEK293 MPD ctr-2	HEK293 MPD ctr 2-2	TRPC4 ctr mod	TRPC4/MOR inh 2	TRPC6 block conf	TRPC6 act confirm	others
C=CCS(=O)(=O)N1CCCC(N2CCN(c3ccccc3OC)CC2)C1 (centres undefined)	i	i	i	i	i	0.13	nt	nt	nt	nt	nt	nt
CC(=O)OC1C([N+]2(C)CCCCC2)C[C@H]2C3CC[C@H]4C[C@H](OC(C)=O)C([N+]5(C)CCCCC5)CC4(C)[C@H]3CCC12C (some centres undefined)	i	i	i	i	i	1.9	nt	nt	nt	nt	nt	nt
COc1ccc(S(=O)(=O)N(C)c2ccc(C(=O)N3CCN(C)CC3)cc2)cc1	i	i	i	i	i	-0.9	nt	nt	nt	nt	nt	nt
CCOC(=O)c1c(C)n(-c2ccc(C)cc2)c2ccc(OCC(O)CNCCCO)cc12 (centres undefined)	i	i	i	i	i	-2.7	nt	nt	nt	nt	nt	nt
CN(C)CCOC(c1ccccc1)c1ccccc1 (tested in a mixture with another compound)	i	i	i	i	-5.2*	0.1	154%*	i	26%*	34%*	51%*	nt
COc1cccc2sc(N(CCN(C)C)C(=O)/C=C/c3cccs3)nc12	i	i	i	i	-6*	1.8	i	i	-9.5%*	72%*	43%*	i
COc1ccc(-c2nc(C#N)c(NCCCN(C)C)o2)cc1OC	i	i	i	i	-6.4*	-0.12	i	i	i	i	i	i
Oc1ccc(N=Nc2ccc(Br)cc2)c(O)c1	i	i	i	i	-5.3*	3.5	i	i	i	i	i	i
CCN(CC)CCNC(C(=O)Nc1cccc(C(C)=O)c1)c1ccccc1 (centres undefined)	i	i	i	i	-6.8*	-0.69	i	i	i	i	i	i
COc1cc(/C=N\NC(=O)c2ccc(-c3ccccc3)cc2)cc(Br)c1O	i	i	i	i	i	-0.13	nt	nt	nt	nt	nt	nt
COc1cccc(OCCNCc2ccccc2)c1	i	i	i	i	i	-0.91	nt	nt	nt	nt	nt	nt
Cc1c(O)c(CN(C)C)cc2c1oc(=O)c1ccccc12	i	i	i	i	-5.2*	0.11	-126%*	i	-28%*	i	i	i
Cc1cc(C)c2nc(C(F)(F)F)c(C#N)c(N)c2c1	i	i	i	i	i	0.84	nt	nt	nt	nt	nt	nt
Cc1ccc2[nH]c(-c3cccc(F)c3)cc(=O)c2c1	i	i	i	i	i	-0.02	nt	nt	nt	nt	nt	nt
Cc1ccc(C(=O)Nc2ccc(N3CCN(C(=O)c4ccco4)CC3)cc2)cc1	i	i	i	i	i	-0.31	nt	nt	nt	nt	nt	nt
CCN(CC)CCCNC(=O)c1cc2nc3c(c(C(F)(F)F)n2n1)CCc1ccccc1-3	i	i	i	i	-6.7*	0.8	nt	nt	nt	nt	i	i	TRPC4 sel inh 2=65%*;TRPC4 spec=i;HEK293 MPD ctr 2-1=i;HEK293 MPD ctr-1=0.8%*
Cc1ccccc1CS(=O)(=O)c1nnc([C@H](CC(C)C)NC(=O)OC(C)(C)C)o1	i	i	i	i	i	-2.6	nt	nt	nt	nt	nt	nt
CN(C)CCOC(c1ccccc1)c1ccccc1	i	i	i	i	i	-1.3	nt	nt	nt	nt	nt	nt
O=C(/C=C1\NCC2c3ccccc3CCN2C1=O)c1ccccc1 (centres undefined)	i	i	i	i	-6.1*	0.85	171%*	i	14%*	i	72%*	nt
N#C/C(=C/c1ccc(N2CCCCC2)o1)C(=O)Nc1ccc2ccccc2c1	80*	i	i	i	i	0.13	844%*	i	233%*	i	i	274%*
COc1ccccc1-n1cc(CN2CCN(CC(C)C)C(CCO)C2)cn1 (centres undefined)	i	i	i	i	i	-1.1	nt	nt	nt	nt	nt	nt
CC(=O)c1sc2nsc(SCCN3CCCC3)c2c1N	i	i	i	i	-5.2*	-0.16	232%*	i	i	36%*	i	nt
Cc1oc2ccc(O)cc2c1C(=O)c1ccc(Cl)cc1	i	i	i	i	i	1.2	nt	nt	nt	nt	nt	nt
O=C(c1ccco1)N1CCN(c2ccnc3cc(Cl)ccc23)CC1	i	i	i	i	-5.1*	0.99	-160%*	i	-26%*	37%*	i	i
O=C1NCCCC1C(=O)NCCN1C(=O)CCC1=O (centres undefined)	i	i	i	i	i	-0.57	nt	nt	nt	nt	nt	nt
COc1ccccc1OCC(=O)NCC(C)NC(=O)COc1ccccc1OC (centres undefined)	i	i	i	i	i	-0.04	nt	nt	nt	nt	nt	nt
Cc1ccc(S(=O)(=O)N2CCN(C(=O)c3ccc4c(c3)OCO4)CC2)cc1	i	i	i	i	i	1.1	nt	nt	nt	nt	nt	nt
CN(C)C(=O)N1CCCC(C(=O)NCc2ccccc2Cl)C1 (centres undefined)	i	i	i	i	-5.3*	0.05	i	i	i	i	i	i
